Most compounds without a hit are left out; they make up all but 3.4% or so of the library.
S100A4 inh HTS = S100A4-myosin IIA interaction inhibition; inhibition, % at 10.7 µM; P26447; hit rate 0.14% among 360,000; S100A4/TAMRA-MyoIIA peptide fluorescence polarization;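 active = mean inhibition of at least 70% across replicates, with every replicate also reaching that level; inconclusive = mean inhibition reaches 70% but some replicates fall short; inactive = mean inhibition below 70%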
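Material: human S100A4 monomer with TAMRA-labelled myosin IIA peptide; buffer or medium: HEPES pH 7.2 with CaCl2, KCl, NaCl, DTT, Triton; compound dosing: one concentration per compound; schedule: 5 min incubation before reading; benchmarks: neutral control DMSO, positive control TFP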
ERAP1 inh = blocks human ERAP1 aminopeptidase activity; hit rate 0.15% among 340,000; AID 652197; recombinant ERAP1, Leu-AMC fluorescence, 60 min; inhibition, % at 10.7 µM;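 active = mean replicate inhibition of at least 30%, or all replicates individually reaching that 30% level; inactive = mean below 30% and not every replicate reaching it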;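 also: 0% = neutral control wells and 100% = L-leucinethiol positive control wells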
E-selectin induc = E-selectin induction on HUVECs; P16581; HUVEC E-selectin immunofluorescence imaging; normalized: neutral wells 0, TNF-alpha wells 100; activation, % at 7.58 µM; hit rate 0.37% among 260,000; AID 686992;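 active = mean E-selectin-positive cell signal at least 10% of the positive control, reached in at least 60% of replicates, without over 20% cell loss; inconclusive = no rule given, readout overlaps actives, possibly toxicity-flagged; inactive = the rest, including those meeting only one limit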
Target sequence (P16581 whole entry, looked up): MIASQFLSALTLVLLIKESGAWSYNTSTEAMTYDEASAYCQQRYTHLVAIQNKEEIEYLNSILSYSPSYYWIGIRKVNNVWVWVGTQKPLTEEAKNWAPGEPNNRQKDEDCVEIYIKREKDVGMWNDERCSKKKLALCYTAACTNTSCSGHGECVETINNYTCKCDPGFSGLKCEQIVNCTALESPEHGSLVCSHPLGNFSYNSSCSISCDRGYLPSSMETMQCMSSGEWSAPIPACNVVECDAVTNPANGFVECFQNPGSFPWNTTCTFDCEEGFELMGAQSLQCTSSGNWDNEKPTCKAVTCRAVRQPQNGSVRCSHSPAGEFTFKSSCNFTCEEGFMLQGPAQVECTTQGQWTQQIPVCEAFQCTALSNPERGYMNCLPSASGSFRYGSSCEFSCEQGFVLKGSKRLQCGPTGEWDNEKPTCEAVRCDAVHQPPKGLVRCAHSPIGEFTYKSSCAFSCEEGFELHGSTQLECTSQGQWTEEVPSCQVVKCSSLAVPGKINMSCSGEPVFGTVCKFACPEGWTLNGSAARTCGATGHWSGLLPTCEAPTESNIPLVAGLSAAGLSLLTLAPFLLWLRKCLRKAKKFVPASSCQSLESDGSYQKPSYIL
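Test system – human umbilical vein endothelial cells (HUVEC), E-selectin induction · Input – 3,000 HUVEC seeded per well · Buffer or medium – EGM-2, gelatin · Compound dosing – single-point compound dose · Detection – immunofluorescence imaging · Measure – percent E-selectin-positive cells · Controls – TNF-alpha high, DMSO low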
SIRT5 block = blocks human SIRT5 desuccinylation of peptide; Q9NXA8; Purified SirT5, succinyl-peptide AMC, trypsin-coupled fluorescence; inhibition, % at 15 µM; hit rate 1.1% among 330,000; AID 652115; in the data active = inhibition above about 15%; inconclusive = no clear call, values can overlap the other calls
Ecoli rRNA inh = selective bacterial rRNA inhibition in E. coli; E. coli WT GFP vs humanized-ribosome RFP mutants, fluorescence, 24 h; stronger effect = lower value; DMSO median 0, no signal -100; GFP signal change (wild-type ribosome), % (no concentration beside the values); hit rate 1.6% among 350,000;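 active = significant combined selectivity score with lowered wild-type GFP, culture density cut under 30%, mutant RFP and density less affected; inactive = any of these conditions unmet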
MLL AF4-AF9 inh = MLL-AF4/AF9 protein interaction inhibition. P42568. inhibition, % at 10 µM. AlphaScreen, biotin-AF4 peptide binding to FLAG-AF9. AID 651704. hit rate 0.47% among 350,000;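 active = every replicate reaching a set inhibition limit, whatever the replicate mean, cut at about 25% in these data; inconclusive = mean inhibition reaches that limit but some replicates miss it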;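 also: 0% = plate neutral control median and 100% = total signal loss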
AID977621 = growth inhibition of wild-type GFP E. coli, dose response, H69 mutant RFP, cherry-pick; 1,900 tested, under 10 active; shares compounds with Ecoli rRNA inh; activity change, negative = inhibition at 50 µM; E. coli wild-type GFP strain growth, fluorescence, 24 h;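 active = Wild-type ribosome reporter drop at least double the humanized mutant ribosome reporter drop, growth loss under a set limit; inconclusive = no clear call, values can overlap the other calls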;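 also: wild-type GFP and H69 mutant RFP strains grown together 50/50 in each well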
AID977628 = E. coli growth inhibition, wild-type GFP versus h24 humanized RFP strain, dose response, h24 mutant RFP vs wild-type GFP, cherry-pick; shares compounds with Ecoli rRNA inh; E. coli WT GFP strain growth, fluorescence, 24 h; activity change, negative = inhibition at 50 µM; 1,900 tested, under 10 active;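 active = compound lowering the normal-ribosome reporter at least twice as much as the humanized-ribosome reporter, growth loss under a set limit; inconclusive = no clear call, values can overlap the other calls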;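 also: wild-type GFP and h24 humanized RFP strains co-cultured 1 to 1 per well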
* marks the source's active call; other numbers are inactive results; ? = inconclusive; · = no result shown.

SMILES	S100A4 inh HTS	ERAP1 inh	E-selectin induc	SIRT5 block	Ecoli rRNA inh	MLL AF4-AF9 inh	AID977621	AID977628
CCOc1cc(/C=N/NC(=O)c2ccccc2-n2cccc2)ccc1O	4	-2	0	2	-2	4	·	·
COc1cccc(C=Cc2nccc3ccccc23)c1OC	0	-4	-3	-3	-62	12	·	·
COc1ccc(S(=O)(=O)N(C)C)cc1NC(=O)c1ccc2c(c1)NC(=O)C(C)S2 (centres undefined)	-6	2	0	-4	-21*	2	-0.9	·
COc1ccc(NC(=O)c2ccc(COc3ccccc3Br)o2)c(OC)c1	0	3	·	-3	-16*	-11	-12	-0.85
O=C(CSCc1ccc(Br)cc1)NCc1ccccn1	0	-3	·	2	-19*	-2	1.9	0.69
CCCCOc1ccc(-c2nnn(CCC(=O)N3CCOCC3)n2)cc1	5	-4	·	3	-22*	4	4	-8.5
CN(Cc1ccc(F)cc1)Cc1nc(CCc2ccccc2)no1	1	-3	4	0	-19*	-2	·	?
C[C@H](CO)N1C[C@H](C)[C@H](CN(C)C(=O)c2ccc3c(c2)OCO3)Oc2ncc(/C=C/c3ccccc3)cc2C1=O	0	0	0	-7	-9	6	·	·
C[C@@H]1CN([C@H](C)CO)S(=O)(=O)c2ccc(C#Cc3ccc(F)cc3)cc2O[C@@H]1CN(C)C(=O)NC1CCCC1	28	-2	0	2	-2	-1	·	·
COCc1ccc(C(=O)N2CCCC(C(=O)c3ccc(Cl)cc3C)C2)o1 (centres undefined)	-3	1	·	1	-26*	0	-1	-8.8
O=C(C[C@H]1CC[C@H]2[C@@H](COC[C@@H](O)CN2C(=O)Nc2ccc(Cl)cc2)O1)N1CCCCC1	-2	-2	0	5	-18*	-11	·	?
O=C(CCCN1C(=O)c2cccc3cccc(c23)C1=O)N1CCN(c2ccc(F)cc2)CC1	1	0	·	-6	-27	12	·	·
O=C(Nc1ccc2c(c1)OCO2)c1cccc(S(=O)(=O)N2CCCC2)c1	-4	0	·	-1	-14*	6	?	·
COc1cc(C)c(Br)cc1S(=O)(=O)NCc1ccccc1	-7	0	·	-4	18	-42	·	·
COc1ccc(NC(=O)CSCC(=O)NCc2cccc(C(F)(F)F)c2)cc1	1	1	0	-1	-5	2	·	·
CC(C)Oc1ccc(C(CC(=O)O)NC(=O)C(Sc2ccccc2)c2ccccc2)cc1 (centres undefined)	7	9	·	·	-27*	-2	-16	·
CC(=O)N[C@H]1CC[C@H](CC(=O)NCc2ccc(Cl)cc2)O[C@H]1CO	1	-6	0	-3	1	-11	·	·
O=C(NNC(=O)c1ccc2ccccc2c1)c1cccc(F)c1	7	1	0	·	-5	-1	·	·
O=C(Cc1c(F)cccc1Cl)Nc1cc(S(=O)(=O)N2CCOCC2)ccc1N1CCCC1	-3	-1	0	-7	8	3	·	·
Cc1noc(C)c1NC(=O)Nc1ccc2c(c1)C(=O)N([C@H](C)CO)C[C@H](C)[C@@H](CN(C)C(=O)Nc1ccc3c(c1)OCO3)OCCCC[C@H](C)O2	2	0	0	0	-3	3	-7.7	?
CN(CC(=O)Nc1ccc(S(=O)(=O)N2CCCC2)cc1)CC(=O)Nc1ccc(F)c(F)c1F	-11	-5	3	2	-33*	3	-22	?
O=C(CCCOc1ccc(Cl)cc1Cl)Nc1ccccc1C(=O)O	4	-2	0	-5	-30*	-34	-15	·
Cc1cccc(S(=O)(=O)N2CCCCN3[C@H](C2)[C@H](c2ccc(-c4ccccc4)cc2)[C@@H]3CO)c1	7	1	·	1	·	-5	·	·

Source: PubChem (Broad Institute)
